Experimental data from ChEMBL document CHEMBL1148222, “Chemical constituents of Glycosmis arborea: three new carbazole alkaloids and their biological activity” (J Nat Prod, 2004).

Legend:
Format in all cases: cell-based
Raji [1] = assay: Inhibition of TPA-induced EBV-early antigen activation in human Raji cells at 32 […] after 48 hrs relative to control; set-up: scale not given: the % may be the effect or the level left; conditions: human gammaherpesvirus 4
Procedure, shortened: (§1)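 Raji cells at 10^6 cells/mL were resuspended in RPMI 1640 with 10% FCS. Induction used 4 mM n-butyric acid plus 32 pmol TPA (20 ng/mL), with test compound in DMSO at mol ratios of 10–1000 to TPA. Cells were held 48 h at 37 °C. EA-positive cells were counted blind, at least 500 cells per assay, and expressed as % of the TPA-only control (100%) ± SD.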

Raji [2] = assay: Cytotoxicity against human Raji cells at 32 […] after 48 hrs by trypan blue staining method
Procedure, shortened: (§2)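 Raji cells grown to 10^6 cells/mL, then resuspended in RPMI 1640 with 10% FCS. Medium held 4 mM n-butyric acid, 32 pmol TPA (20 ng/mL in DMSO) and test compound in DMSO. Culture ran 48 h at 37 °C. Viable cells were counted by hemocytometer with Trypan Blue exclusion. At least 60% survival is required for a valid EBV-EA reading.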

Raji [3] = assay: Inhibition of TPA-induced EBV-early antigen activation in human Raji cells at 16 […] after 48 hrs relative to control; set-up: scale not given: the % may be the effect or the level left; conditions: human gammaherpesvirus 4; procedure, shortened: as §1
Raji [4] = assay: Cytotoxicity against human Raji cells at 16 […] after 48 hrs by trypan blue staining method; procedure, shortened: as §2
Raji [5] = assay: Inhibition of TPA-induced EBV-early antigen activation in human Raji cells at 3.2 […] after 48 hrs relative to control; set-up: scale not given: the % may be the effect or the level left; conditions: human gammaherpesvirus 4; procedure, shortened: as §1
Raji [6] = assay: Cytotoxicity against human Raji cells at 3.2 […] after 48 hrs by trypan blue staining method; procedure, shortened: as §2
Raji [7] = assay: Inhibition of TPA-induced EBV-early antigen activation in human Raji cells at 0.32 […] after 48 hrs relative to control; set-up: scale not given: the % may be the effect or the level left; conditions: human gammaherpesvirus 4; procedure, shortened: as §1
Raji [8] = assay: Cytotoxicity against human Raji cells at 0.32 […] after 48 hrs by trypan blue staining method; procedure, shortened: as §2

| SMILES | Activity (Raji [1]) [%] | Activity (Raji [2]) [%] | Activity (Raji [3]) [%] | Activity (Raji [4]) [%] | Activity (Raji [5]) [%] | Activity (Raji [6]) [%] | Activity (Raji [7]) [%] | Activity (Raji [8]) [%] |
| --- | --- | --- | --- | --- | --- | --- | --- | --- |
| COc1cccc2c(=O)c3ccoc3n(C)c12 | 19.9 | 60 | 40.5 | > 80 | 79.5 | > 80 | 100 | > 80 |
| Cn1c(Cc2ccccc2)nc(=O)c2ccccc21 [ARBORINE] | 12.7 | 60 | 40.4 | > 80 | 75.6 | > 80 | 100 | > 80 |
| COc1cc2c(c(O)c1OC)c(=O)c1ccccc1n2C [ARBORININE] | 2.7 | 60 | 39.6 | > 80 | 74.3 | > 80 | 95.6 | > 80 |
| CC1=C(/C=C/C(C)=C/C=C/C(C)=C/C=C/C=C(C)/C=C/C=C(C)/C=C/C2=C(C)CCCC2(C)C)C(C)(C)CCC1 [BETA CAROTENE] | 9.1 | 60 |  | > 80 |  | > 80 | 100 | > 80 |
| COc1c2ccoc2nc2c(OC)cccc12 [GAMMA-FAGARINE] | 15.4 | 60 | 38.2 | > 80 | 77.7 | > 80 | 100 | > 80 |
| COc1ccc2[nH]c3cc(O)c(C)cc3c2c1CC=C(C)C [GLYBOMINE B] | 15.3 | 60 | 46.7 | > 80 | 68.7 | > 80 | 96.4 | > 80 |
| CC(C)=CCc1c(O)ccc2[nH]c3cc(O)c(C)cc3c12 [GLYBOMINE C] | 13.4 | 60 | 45.6 | > 80 | 68.9 | > 80 | 94.6 | > 80 |
| Cc1cc2c(cc1O)[nH]c1ccc3c(c12)C=CC(C)(C)O3 [GLYCOBORININE] | 17.4 | 60 | 49.1 | > 80 | 73.7 | > 80 | 100 | > 80 |
| COc1ccc2[nH]c3cc(OC)c(C)cc3c2c1 [GLYCOZOLIDINE] | 24.3 | 60 | 51.3 | > 80 | 76 | > 80 | 100 | > 80 |
| Cn1c2ccccc2c(=O)c2ccoc21 [ISODICTAMNINE] | 18.4 | 60 | 40.3 | > 80 | 72.2 | > 80 | 100 | > 80 |
